Experimental data from ChEMBL document CHEMBL4229446, “Development of Novel Monoamine Oxidase-B (MAO-B) Inhibitors with Reduced Blood-Brain Barrier Permeability for the Potential Management of Noncentral Nervous System (CNS) Diseases” (J Med Chem, 2018).

Tests used:
[1] = molecular target: T1, Amine oxidase [flavin-containing] A (Homo sapiens, UniProt P21397); assay: Inhibition of human recombinant MAO-A expressed in baculovirus infected BTI-TN-5B1-4 insect cells using tyramine as substrate preincubated for 1 hr followed by substrate addition and measured after 30 mins by resazurin dye-based fluorescence assay
T1 sequence (P21397 whole entry): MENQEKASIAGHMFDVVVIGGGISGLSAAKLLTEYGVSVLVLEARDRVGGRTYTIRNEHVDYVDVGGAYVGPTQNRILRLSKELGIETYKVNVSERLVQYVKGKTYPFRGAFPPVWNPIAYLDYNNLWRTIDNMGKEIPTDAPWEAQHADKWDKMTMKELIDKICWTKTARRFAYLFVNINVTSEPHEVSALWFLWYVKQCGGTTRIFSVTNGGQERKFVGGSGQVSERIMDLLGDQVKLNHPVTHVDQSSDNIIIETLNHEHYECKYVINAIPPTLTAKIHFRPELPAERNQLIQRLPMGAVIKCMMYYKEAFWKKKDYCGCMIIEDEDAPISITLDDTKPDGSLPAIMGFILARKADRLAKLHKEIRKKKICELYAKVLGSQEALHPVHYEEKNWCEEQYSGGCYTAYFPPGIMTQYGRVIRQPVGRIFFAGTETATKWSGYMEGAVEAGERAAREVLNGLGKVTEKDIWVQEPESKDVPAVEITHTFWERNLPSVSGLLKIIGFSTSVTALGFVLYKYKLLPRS

[2] = molecular target: T2, Amine oxidase [flavin-containing] B (Homo sapiens, UniProt P27338); assay: Inhibition of human recombinant MAO-B expressed in baculovirus infected BTI-TN-5B1-4 insect cells using benzylamine as substrate preincubated for 1 hr followed by substrate addition and measured after 30 mins by resazurin dye-based fluorescence assay; assay type: cell-based
T2 sequence (P27338 whole entry): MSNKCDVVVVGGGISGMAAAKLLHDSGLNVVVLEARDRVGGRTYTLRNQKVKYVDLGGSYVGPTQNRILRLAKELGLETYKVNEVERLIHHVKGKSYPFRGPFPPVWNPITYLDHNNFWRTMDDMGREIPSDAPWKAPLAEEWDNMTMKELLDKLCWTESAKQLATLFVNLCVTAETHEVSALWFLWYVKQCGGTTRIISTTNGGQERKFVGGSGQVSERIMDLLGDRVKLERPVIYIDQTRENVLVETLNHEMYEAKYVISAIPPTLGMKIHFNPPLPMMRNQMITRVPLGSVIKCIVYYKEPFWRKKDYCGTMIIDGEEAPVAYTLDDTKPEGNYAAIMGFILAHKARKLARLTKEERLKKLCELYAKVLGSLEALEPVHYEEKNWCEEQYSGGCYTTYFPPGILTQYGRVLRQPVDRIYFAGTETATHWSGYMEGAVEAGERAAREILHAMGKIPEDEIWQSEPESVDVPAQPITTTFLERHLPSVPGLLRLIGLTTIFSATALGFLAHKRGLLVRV

P-gp (MDR1) = assay: Efflux ratio of apparent permeability in MDCK2-MDR1 cells at 10 uM after 1 hr in absence of P-gp inhibitor verapamil by UPLC-MS/MS analysis; assay type: ADME, cell-based, Canis lupus familiaris; settings: dog, MDCK-MDR1
Procedure, shortened: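 MDCK-WT (MEM-α/10% FBS) or MDCK-MDR1 II (DMEM/10% FBS) cells were grown 3 days on 12-well transwells. Integrity was checked by TEER and 100 μM Lucifer yellow. Cells were washed in HBSS/10 mM HEPES. Compound at 10 μM was added apically or basally, in triplicate, ±100 μM verapamil. Receiver sampled at 1 h by UPLC-MS/MS. Efflux ratio = Papp B→A / Papp A→B.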

[3] = Metabolic stability in human plasma assessed as parent compound remaining at 5 uM after 4 hrs by UPLC-MS/MS analysis; assay type: ADME, cell-free; settings: read-out: Stability
Procedure, shortened: (§1)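 Compound at 5 μM was incubated in mouse or human plasma at 37 °C with shaking. Sampled at 0, 5, 15, 30, 60, 120 and 240 min and stopped with ice-cold acetonitrile/0.1% formic acid containing internal standard. Supernatants analysed by UPLC-MS/MS for parent remaining. Run in triplicate.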

[4] = Metabolic stability in mouse plasma assessed as parent compound remaining at 5 uM after 4 hrs by UPLC-MS/MS analysis; assay type: ADME, cell-free; settings: read-out: Stability; procedure, shortened: as §1
[5] = Metabolic stability in mouse liver microsomes assessed as parent compound remaining at 1 uM after 60 mins in presence of NADPH by UPLC-MS/MS analysis; assay type: ADME, microsome; settings: read-out: Stability
Procedure, shortened: (§2)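 Compound at 1 μM with 0.5 mg/mL mouse or human liver microsomes in 100 mM potassium phosphate pH 7.4, 3.3 mM MgCl2, 1 mM NADPH, at 37 °C. Started with NADPH; minus-NADPH control run. Stopped at 0, 5, 15, 30, 45 and 60 min with acetonitrile/formic acid plus internal standard. Parent remaining by UPLC-MS/MS, in triplicate.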

[6] = Metabolic stability in human liver microsomes assessed as parent compound remaining at 1 uM after 60 mins by UPLC-MS/MS analysis; assay type: ADME, microsome; settings: liver microsomes, read-out: Stability; procedure, shortened: as §2
[7] = Metabolic stability in cryopreserved mouse hepatocytes assessed as parent compound remaining at 1 uM after 60 mins by UPLC-MS/MS analysis; assay type: ADME, cell-based, Hepatocyte; settings: read-out: Stability
Mus musculus [8] = assay: Acute toxicity in C57BL/6 mouse assessed as abnormal clinical signs at […], sc administered as single dose measured after 24 hrs post-injection; assay type: organism-based; settings: in vivo
[9] = Tmax in C57BL/6 mouse plasma at 20 mg/kg, iv administered as single dose measured 24 hrs by UPLC-MS/MS analysis; assay type: ADME, organism-based
Procedure, shortened: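 Plasma cleaned by protein precipitation with phospholipid removal, then UPLC-MS/MS in MRM mode. Tmax obtained by noncompartmental analysis.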

[10] = Cmax in C57BL/6 mouse plasma at 20 mg/kg, iv administered as single dose measured 24 hrs by UPLC-MS/MS analysis; assay type: ADME, organism-based; parameters: dose 20 mg/kg, route intravenous
Procedure, shortened: (§3)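 21 animals dosed at 0 min, 3 sacrificed at each of 0, 5, 15, 30 min, 1, 4 and 24 h. Plasma was extracted by protein precipitation with phospholipid removal. Brain was weighed, bead-homogenised in 50 mM ammonium formate and extracted in acidified organic solvent. Quantified by UPLC-MS/MS (MRM). Brain ng/g taken as ng/mL. Parameters came from noncompartmental analysis. Kp = AUClast brain/plasma.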

[11] = AUClast in C57BL/6 mouse plasma at 20 mg/kg, iv administered as single dose measured 24 hrs by UPLC-MS/MS analysis; assay type: ADME, organism-based; parameters: dose 20 mg/kg, route intravenous, time 0 - last; procedure, shortened: as §3
[12] = Apparent half-life of the terminal disposition phase in C57BL/6 mouse plasma at 20 mg/kg, iv administered as single dose measured 24 hrs by UPLC-MS/MS analysis; assay type: ADME, organism-based; settings: read-out: t1/2 lambda z (converted); procedure, shortened: as §3
[13] = Tmax in C57BL/6 mouse brain at 20 mg/kg, iv administered as single dose measured 24 hrs by UPLC-MS/MS analysis; assay type: ADME, organism-based; procedure, shortened: as §3
[14] = Cmax in C57BL/6 mouse brain at 20 mg/kg, iv administered as single dose measured 24 hrs by UPLC-MS/MS analysis; assay type: ADME, organism-based; parameters: dose 20 mg/kg, route intravenous; procedure, shortened: as §3
[15] = AUClast in C57BL/6 mouse brain at 20 mg/kg, iv administered as single dose measured 24 hrs by UPLC-MS/MS analysis; assay type: ADME, organism-based; parameters: dose 20 mg/kg, time 0 - last, route intravenous; procedure, shortened: as §3
[16] = Ratio of AUClast in brain to plasma in C57BL/6 mouse at 20 mg/kg, iv administered as single dose measured 24 hrs by UPLC-MS/MS analysis; assay type: ADME, organism-based; procedure, shortened: as §3
Mus musculus [17] = assay: Acute toxicity in C57BL/6 mouse assessed as abnormal clinical signs at […], iv administered as single dose measured after 24 hrs post-injection; assay type: organism-based; settings: in vivo
Mus musculus [18] = assay: Acute toxicity in C57BL/6 mouse assessed as abnormal clinical signs at […], po administered as single dose measured after 24 hrs post-injection; assay type: organism-based; settings: in vivo
[19] = Efflux ratio of apparent permeability in MDCK-WT cells at 10 uM after 1 hr in absence of P-gp inhibitor verapamil by UPLC-MS/MS analysis; settings: dog

| SMILES | IC50 [1] [µM] | IC50 [2] [µM] | further results |
| --- | --- | --- | --- |
| C[C@H](Cc1ccc(OCc2ccccn2)cc1)N(C)CC(=O)O | > 50 | – | – |
| CN(CC(=O)O)[C@H](COCc1ccccc1)Cc1ccc(OCc2ccccc2)cc1 | > 50 | 8 | – |
| C#CCN(C)[C@H](C)Cc1ccc(OCc2ccccc2)cc1 | 0.161 | 0.005 | – |
| C[C@H](Cc1ccc(OCc2ccccc2Cl)cc1)N(C)CC(=O)O | > 50 | 0.713 | – |
| C[C@H](Cc1ccc(OCc2cccc([N+](=O)[O-])c2)cc1)N(C)CC(=O)O | > 50 | 4.37 | – |
| C[C@H](Cc1ccc(OCc2ccc(C#N)cc2)cc1)N(C)CC(=O)O | > 50 | 3.75 | – |
| COC(=O)[C@H](Cc1ccc(OCc2ccccc2)cc1)N(C)CC(=O)O | > 50 | 7.93 | – |
| COC(=O)c1ccc(COc2ccc(C[C@@H](C)N(C)CC(=O)O)cc2)cc1 | > 50 | – | – |
| COC(=O)[C@H](Cc1ccc(OCc2cccc(Cl)c2)cc1)N(C)CC(=O)O | > 50 | 1.26 | – |
| C[C@H](Cc1ccc(OCc2cccc(Cl)c2)cc1)N(C)CC(=O)O | > 50 | 0.264 | efflux ratio at 1 h, 10 µM (P-gp (MDR1)): 1.75; remaining at 4 h, 5 µM [3]: ≥ 75%; remaining at 4 h, 5 µM [4]: ≥ 75%; remaining at 1 h, 1 µM [5]: 87.3%; remaining at 1 h, 1 µM [6]: ≥ 90%; remaining at 1 h, 1 µM [7]: ≥ 90%; Activity (Mus musculus [8]): Non-Toxic; Tmax [9]: 5 min; Cmax [10]: 16600 ng/mL; AUC(0-t) at 24 h [11]: 112000 ng·h/mL; half-life [12]: 4.51 h; Tmax [13]: 1 h; Cmax [14]: 648 ng/mL; AUC(0-t) at 24 h [15]: 2280 ng·h/mL; Kp at 24 h [16]: 0.02; Activity (Mus musculus [17]): Non-Toxic; Activity (Mus musculus [18]): Non-Toxic; efflux ratio at 1 h, 10 µM [19]: 1.23 |
| C[C@H](Cc1ccc(OCc2ccccc2C#N)cc1)N(C)CC(=O)O | > 50 | 14.1 | – |
| C[C@H](Cc1ccc(OCc2cccnc2)cc1)N(C)CC(=O)O | > 50 | > 50 | – |
